The source made the active and inactive calls. No cut-off for these calls is given here.
What was measured:
RAW264.7 [1] = assay: Antiinflammatory activity in mouse RAW264.7 cells assessed as inhibition of LPS-induced NO production preincubated for 1 hr followed by LPS addition and measured after 24 hrs by Griess reagent-based assay; format: functional, cell-based
In short: (§1)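 RAW 264.7 cells pretreated with compound for 1 h, then LPS 1 µg/mL for 24 h. Single-point inhibition at 10 µM. IC50 by regression of inhibition over several concentrations. At least three independent experiments.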

RAW264.7 [2] = assay: Cytotoxicity against mouse RAW264.7 cells assessed as reduction in cell viability; format: cell-based
RAW264.7 [3] = assay: Cytotoxicity against LPS-induced mouse RAW264.7 cells assessed as reduction in cell viability; format: cell-based
RAW264.7 [4] = assay: Antiinflammatory activity in mouse RAW264.7 cells assessed as inhibition of LPS-induced NO production at 10 uM preincubated for 1 hr followed by LPS addition and measured after 24 hrs by Griess reagent-based assay relative to control; format: functional; in short: as §1
[5] = target: T1, Nitric oxide synthase, inducible (Mus musculus, UniProt P29477); assay: Inhibition of iNOS in LPS-stimulated mouse RAW 264.7 cells preincubated for 1 hr followed by LPS-stimulation and measured after 6 hrs by fluorescence based assay
T1 sequence (P29477 whole entry): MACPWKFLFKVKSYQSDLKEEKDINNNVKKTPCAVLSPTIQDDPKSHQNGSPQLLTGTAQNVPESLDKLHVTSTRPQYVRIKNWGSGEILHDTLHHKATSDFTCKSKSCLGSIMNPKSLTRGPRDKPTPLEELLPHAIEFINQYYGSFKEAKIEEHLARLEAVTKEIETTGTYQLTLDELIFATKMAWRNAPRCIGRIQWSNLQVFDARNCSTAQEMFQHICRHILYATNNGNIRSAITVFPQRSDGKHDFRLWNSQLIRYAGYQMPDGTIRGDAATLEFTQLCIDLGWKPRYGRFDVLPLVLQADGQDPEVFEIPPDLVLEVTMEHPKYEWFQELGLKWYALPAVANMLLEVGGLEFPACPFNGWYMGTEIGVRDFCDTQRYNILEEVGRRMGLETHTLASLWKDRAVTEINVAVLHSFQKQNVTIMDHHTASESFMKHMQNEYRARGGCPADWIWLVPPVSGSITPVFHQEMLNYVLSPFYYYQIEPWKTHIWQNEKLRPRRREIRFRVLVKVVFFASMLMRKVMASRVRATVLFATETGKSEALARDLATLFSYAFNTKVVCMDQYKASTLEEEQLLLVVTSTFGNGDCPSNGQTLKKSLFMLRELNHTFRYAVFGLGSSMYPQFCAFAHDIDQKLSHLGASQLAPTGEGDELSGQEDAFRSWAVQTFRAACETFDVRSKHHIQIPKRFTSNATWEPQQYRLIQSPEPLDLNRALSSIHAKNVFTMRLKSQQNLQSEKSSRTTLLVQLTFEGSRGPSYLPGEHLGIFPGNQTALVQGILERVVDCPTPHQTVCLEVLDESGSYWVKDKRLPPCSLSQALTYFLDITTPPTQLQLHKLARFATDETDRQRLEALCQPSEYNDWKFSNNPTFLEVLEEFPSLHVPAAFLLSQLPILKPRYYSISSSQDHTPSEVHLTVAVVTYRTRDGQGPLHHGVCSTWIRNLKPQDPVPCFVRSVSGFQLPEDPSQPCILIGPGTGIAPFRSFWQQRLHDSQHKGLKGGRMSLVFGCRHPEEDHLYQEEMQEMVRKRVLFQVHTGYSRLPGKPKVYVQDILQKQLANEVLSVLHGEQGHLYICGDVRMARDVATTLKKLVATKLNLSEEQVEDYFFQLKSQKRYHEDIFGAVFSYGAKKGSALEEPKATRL
In short: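 Inhibition calculated relative to LPS-stimulated and unstimulated controls. IC50 obtained by regression of inhibition rates at several concentrations. Indomethacin served as positive control.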

[6] = Mus musculus, RAW264.7, read-out: IC50

SMILES	inhibition at 10 µM (RAW264.7 [4])	other results
CCCc1nn(C)c2c(NCc3ccc(Cl)cc3)nc(/C=C/c3ccco3)nc12	56.4%	IC50 (RAW264.7 [1]; [6]): 9.26 µM; IC50 (RAW264.7 [2]): > 50 µM; IC50 (RAW264.7 [3]): > 50 µM; IC50 ([5]; read-out: IC50): 4.25 µM
CCCc1nn(C)c2c(NCC(C)C)nc(/C=C/c3ccccc3)nc12	33.3%	IC50 (RAW264.7 [1]; [6]): 22.1 µM; IC50 (RAW264.7 [2]): > 50 µM; IC50 (RAW264.7 [3]): > 50 µM; IC50 ([5]; read-out: IC50): 5.31 µM
CCCc1nn(C)c2c(Nc3ccccc3)nc(/C=C/c3ccccc3)nc12	4.9%	IC50 (RAW264.7 [1]; raw264.7): Not Active; IC50 (RAW264.7 [2]): > 50 µM; IC50 (RAW264.7 [3]): > 50 µM; IC50 [5]: Not Active
CCCc1nn(C)c2c(N3CCCC3)nc(-c3cc(OC)c(OC)c(OC)c3)nc12	3.1%	IC50 (RAW264.7 [1]; raw264.7): Not Active; IC50 (RAW264.7 [2]): > 50 µM; IC50 (RAW264.7 [3]): > 50 µM; IC50 [5]: Not Active
COc1ccc2c(c1)c(CC(=O)O)c(C)n2C(=O)c1ccc(Cl)cc1 [INDOMETHACIN]	59.2%	IC50 (RAW264.7 [2]): > 50 µM; IC50 (RAW264.7 [3]): > 50 µM; IC50 ([5]; read-out: IC50): 24.9 µM
CCCc1nn(C)c2c(NCCc3ccc(Cl)cc3)nc(/C=C/c3ccco3)nc12	79.2%	IC50 (RAW264.7 [1]; [6]): 6.04 µM; IC50 (RAW264.7 [2]): > 50 µM; IC50 (RAW264.7 [3]): > 50 µM; IC50 ([5]; read-out: IC50): 2.6 µM
CCCc1nn(C)c2c(N(C)C)nc(-c3cc(OC)c(OC)c(OC)c3)nc12	21.2%	
CCCc1nn(C)c2c(NCCc3ccc(O)cc3)nc(/C=C/c3cc(OC)c(OC)c(OC)c3)nc12	15%	
CCCc1nn(C)c2c(Nc3ccccc3)nc(/C=C/c3cc(OC)c(OC)c(OC)c3)nc12	48.1%	
CCCc1nn(C)c2c(N3CCOCC3)nc(/C=C/c3cc(OC)c(OC)c(OC)c3)nc12	81%	
CCCc1nn(C)c2c(NCc3ccc(Cl)cc3)nc(/C=C/c3cc(OC)c(OC)c(OC)c3)nc12	67.2%	
CCCc1nn(C)c2c(NCCc3ccccc3Cl)nc(/C=C/c3ccccc3)nc12	14.3%	
CCCc1nn(C)c2c(N(C)C)nc(/C=C/c3ccco3)nc12	30.6%	
CCCc1nn(C)c2c(NCc3ccco3)nc(/C=C/c3cc(OC)c(OC)c(OC)c3)nc12	62.1%	
CCCc1nn(C)c2c(NCc3ccc(Cl)cc3)nc(/C=C/c3ccccc3)nc12	24.2%	
CCCc1nn(C)c2c(NCc3ccc(C(F)(F)F)cc3)nc(/C=C/c3cc(OC)c(OC)c(OC)c3)nc12	54.6%	
CCCc1nn(C)c2c(NC)nc(-c3cc(OC)c(OC)c(OC)c3)nc12	21.6%	
CCCc1nn(C)c2c(NCCc3ccc(OC)cc3)nc(/C=C/c3ccccc3)nc12	48%	
CCCc1nn(C)c2c(NCc3ccc(F)cc3)nc(/C=C/c3cc(OC)c(OC)c(OC)c3)nc12	69.7%	
CCCc1nn(C)c2c(NCCCN3CCOCC3)nc(/C=C/c3ccccc3)nc12	42.4%	
CCCc1nn(C)c2c(Nc3ccc(C(=O)OC)cc3)nc(/C=C/c3cc(OC)c(OC)c(OC)c3)nc12	10.3%	
CCCc1nn(C)c2c(N(C)C)nc(/C=C/c3ccccc3)nc12	27.1%	
CCCc1nn(C)c2c(N3CCOCC3)nc(-c3cc(OC)c(OC)c(OC)c3)nc12	5.2%	
CCCc1nn(C)c2c(Nc3ccc(F)c(C(F)(F)F)c3)nc(/C=C/c3cc(OC)c(OC)c(OC)c3)nc12	82.6%	
CCCc1nn(C)c2c(Nc3cccc(Br)c3)nc(/C=C/c3cc(OC)c(OC)c(OC)c3)nc12	31%	
CCCc1nn(C)c2c(Nc3cccc(C(F)(F)F)c3)nc(-c3cc(OC)c(OC)c(OC)c3)nc12		inhibition (RAW264.7 [4]): inactive
CCCc1nn(C)c2c(N3CCN(CC)CC3)nc(/C=C/c3cc(OC)c(OC)c(OC)c3)nc12	28.3%	

SMILES	inhibition at 10 µM (RAW264.7 [4])	other results
CCCc1nn(C)c2c(NCc3ccc(OC)cc3)nc(/C=C/c3ccco3)nc12	43.8%	
CCCc1nn(C)c2c(NCCc3ccccc3)nc(/C=C/c3ccccc3)nc12	48.6%	
CCCc1nn(C)c2c(NCc3cccc(OC)c3)nc(/C=C/c3ccco3)nc12	35.6%	
CCCc1nn(C)c2c(NCc3ccco3)nc(/C=C/c3ccco3)nc12	52.3%	
CCCc1nn(C)c2c(NCc3ccccc3Cl)nc(/C=C/c3cc(OC)c(OC)c(OC)c3)nc12	90%	
CCCc1nn(C)c2c(NCc3ccc(C(F)(F)F)cc3)nc(/C=C/c3ccco3)nc12	50.2%	
CCCc1nn(C)c2c(NC(C)C)nc(-c3cc(OC)c(OC)c(OC)c3)nc12	51.9%	IC50 (RAW264.7 [1]; [6]): 10.8 µM; IC50 (RAW264.7 [2]): > 50 µM; IC50 (RAW264.7 [3]): > 50 µM; IC50 ([5]; read-out: IC50): 7.26 µM
CCCc1nn(C)c2c(Nc3ccccc3)nc(-c3cc(OC)c(OC)c(OC)c3)nc12	22.2%	
CCCc1nn(C)c2c(Nc3cccc(C(F)(F)F)c3)nc(/C=C/c3ccccc3)nc12	14.6%	
CCCc1nn(C)c2c(N3CCCCC3)nc(/C=C/c3ccccc3)nc12	7.7%	
CCCc1nn(C)c2c(Nc3ccc(C(=O)O)cc3)nc(-c3cc(OC)c(OC)c(OC)c3)nc12	44.9%	IC50 (RAW264.7 [1]; [6]): 15.8 µM; IC50 (RAW264.7 [2]): > 50 µM; IC50 (RAW264.7 [3]): > 50 µM; IC50 ([5]; read-out: IC50): 10.2 µM
CCCCNC(=O)c1ccc(Nc2nc(/C=C/c3cc(OC)c(OC)c(OC)c3)nc3c(CCC)nn(C)c23)cc1	35.9%	
CCCc1nn(C)c2c(Nc3cccc(C(F)(F)F)c3)nc(/C=C/c3cc(OC)c(OC)c(OC)c3)nc12	38.2%	
CCCc1nn(C)c2c(Nc3ccccc3C)nc(/C=C/c3cc(OC)c(OC)c(OC)c3)nc12	54.4%	
CCCc1nn(C)c2c(Nc3ccccc3Br)nc(/C=C/c3cc(OC)c(OC)c(OC)c3)nc12	38.5%	
CCCc1nn(C)c2c(N3CCN(CC)CC3)nc(/C=C/c3ccccc3)nc12	10.2%	
CCCc1nn(C)c2c(Nc3ccc(C(=O)OC)cc3)nc(/C=C/c3ccccc3)nc12	42.4%	
CCCc1nn(C)c2c(Nc3ccc(C(=O)NC(C)(C)C)cc3)nc(/C=C/c3cc(OC)c(OC)c(OC)c3)nc12	10.6%	
CCCc1nn(C)c2c(NCCc3ccccc3F)nc(/C=C/c3ccco3)nc12	73%	
CCCc1nn(C)c2c(N3CCC(O)CC3)nc(/C=C/c3cc(OC)c(OC)c(OC)c3)nc12	45.3%	IC50 (RAW264.7 [1]; [6]): 13.7 µM; IC50 (RAW264.7 [2]): > 50 µM; IC50 (RAW264.7 [3]): > 50 µM; IC50 ([5]; read-out: IC50): 5.23 µM
CCCCNC(=O)c1ccc(Nc2nc(-c3cc(OC)c(OC)c(OC)c3)nc3c(CCC)nn(C)c23)cc1		inhibition (RAW264.7 [4]): inactive
CCCc1nn(C)c2c(Nc3cccc(C)c3)nc(/C=C/c3ccco3)nc12	8.9%	
CCCc1nn(C)c2c(Nc3ccc(OC(F)(F)F)cc3)nc(/C=C/c3cc(OC)c(OC)c(OC)c3)nc12	16.4%	
CCCc1nn(C)c2c(Nc3ccc(Cl)cc3)nc(/C=C/c3cc(OC)c(OC)c(OC)c3)nc12	25.3%	
CCCc1nn(C)c2c(NCc3ccc(F)cc3)nc(/C=C/c3ccco3)nc12	50.7%	
CCCc1nn(C)c2c(NC(C)C)nc(/C=C/c3ccccc3)nc12	53.9%	IC50 (RAW264.7 [1]; [6]): 12.2 µM; IC50 (RAW264.7 [2]): > 50 µM; IC50 (RAW264.7 [3]): > 50 µM; IC50 ([5]; read-out: IC50): 8.46 µM
CCCc1nn(C)c2c(NCc3cccc(OC)c3)nc(/C=C/c3cc(OC)c(OC)c(OC)c3)nc12	70.9%	

— ChEMBL document CHEMBL4354797, “Novel Pyrazolo[4,3- d]pyrimidine as Potent and Orally Active Inducible Nitric Oxide Synthase (iNOS) Dimerization Inhibitor with Efficacy in Rheumatoid Arthritis Mouse Model” (J Med Chem, 2019)
